Activity calls are given as the source filed them.
Key:
[1] = tested on: Mus musculus; test: Hepatotoxicity in Swiss mouse assessed as change in plasma AST level at 2.5 mg/kg, po for 7 days measured over 7 days relative to vehicle-treated control; type: toxicity, organism-based; design: dose 2.5 mg/kg, route oral; details: in vivo, 168 h
Outline: (§1)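 Mice dosed po daily for 7 days: vehicle (2% DMSO/saline or Tris/HCl pH 8.0), 10 mg/kg, or indomethacin 2.5 mg/kg. Heparinized blood is drawn under terminal anesthesia, and plasma AST and ALT are measured with a diagnostic kit. n = 8.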

[2] = tested on: Mus musculus; test: Antinociceptive activity in Swiss mouse assessed as inhibition of acetic acid-induced writhing at 5 mg/kg, ip administered 30 mins prior to acetic acid challenge; type: functional, organism-based; design: dose 5 mg/kg
[3] = tested on: Mus musculus; test: Hepatotoxicity in Swiss mouse assessed as change in plasma ALT level at 2.5 mg/kg, po for 7 days measured over 7 days relative to vehicle-treated control; type: toxicity, organism-based; design: dose 2.5 mg/kg, route oral; details: in vivo, 168 h; outline: as §1
[4] = tested on: Mus musculus; test: Antihyperalgesic activity in carrageenan-induced mechanical hyperalgesia Swiss mouse model assessed as paw withdrawal latency at 5 mg/kg, ip administered 40 mins prior to challenge by electronic pressure-meter test; type: functional, organism-based; design: dose 5 mg/kg
Outline: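 Male Swiss mice dosed po (1–10 mg/kg, 2% DMSO in saline) 30 min before intraplantar carrageenin (100 μg/paw). Control indomethacin 5 mg/kg ip given 40 min before. Electronic pressure-meter readings at 1, 3 and 5 h, mean of three. Δ withdrawal threshold (g) is the post-stimulus reading minus zero-time. n = 5.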

[5] = tested on: Mus musculus; test: Antinociceptive activity in Swiss mouse assessed as inhibition of PBQ-induced writhing at 5 mg/kg, ip administered 30 mins prior to PBQ challenge; type: functional, organism-based; design: dose 5 mg/kg
[6] = tested on: Mus musculus; test: Gastrointestinal toxicity in Swiss mouse assessed as increase in stomach MPO activity at 2.5 mg/kg, po for 7 days measured over 7 days relative to vehicle-treated control; type: organism-based; design: dose 2.5 mg/kg, route oral; details: in vivo, 168 h
Outline: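 Mice dosed po daily for 7 days: vehicle (2% DMSO/saline or Tris/HCl pH 8.0), 10 mg/kg, or indomethacin 2.5 mg/kg. Stomach is homogenized in 50 mM phosphate buffer pH 6.0 with 0.5% HTAB. Supernatant is reacted with o-dianisidine/H2O2 and read at 450 nm. Results expressed as neutrophils ×10^4/mg tissue from a neutrophil standard curve. n = 8.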

COc1ccc2c(c1)c(CC(=O)O)c(C)n2C(=O)c1ccc(Cl)cc1 [INDOMETHACIN]
Activity [1]: Toxic | inhibition [2]: Active | Activity [3]: Toxic | Activity [4]: Active | inhibition [5]: Active | Activity [6]: Toxic

Reference: ChEMBL document CHEMBL2176909, “Kaurenoic acid from Sphagneticola trilobata Inhibits Inflammatory Pain: effect on cytokine production and activation of the NO-cyclic GMP-protein kinase G-ATP-sensitive potassium channel signaling pathway” (J Nat Prod, 2012)
